CHOP inh: inhibitors of CHOP promoter induction, primary screen, cell-based, unfolded protein response, luciferase reporter | CHO-K1 CHOP-promoter luciferase, tunicamycin-induced, 15-18 h | inhibition, % at 10 µM | hit rate 3.8% among 220,000;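 active = compounds that reduced the stress-induced luciferase reporter signal by more than about 70% of percent inhibition, limit read from the data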;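 note: 0% = tunicamycin plus vehicle and 100% = wells without tunicamycin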
TLR4-MyD88 BLA: inhibitors of TLR4-MyD88 association in cells, primary screen, cell-based, HeLa CL3-4, BLA complementation, FRET ratio; HeLa CL3-4 TLR4/MyD88 BLA complementation; AID 861, 2007; hit rate 0.18% among 200,000; Toll-like receptor 4 (Homo sapiens) + Myeloid differentiation primary response protein …; inhibition, % at 8.4 µM; in the data active = inhibition above about 25%;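 note: 0% = vehicle and 100% = reference inhibitor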
Target sequence (O00206 whole entry, looked up): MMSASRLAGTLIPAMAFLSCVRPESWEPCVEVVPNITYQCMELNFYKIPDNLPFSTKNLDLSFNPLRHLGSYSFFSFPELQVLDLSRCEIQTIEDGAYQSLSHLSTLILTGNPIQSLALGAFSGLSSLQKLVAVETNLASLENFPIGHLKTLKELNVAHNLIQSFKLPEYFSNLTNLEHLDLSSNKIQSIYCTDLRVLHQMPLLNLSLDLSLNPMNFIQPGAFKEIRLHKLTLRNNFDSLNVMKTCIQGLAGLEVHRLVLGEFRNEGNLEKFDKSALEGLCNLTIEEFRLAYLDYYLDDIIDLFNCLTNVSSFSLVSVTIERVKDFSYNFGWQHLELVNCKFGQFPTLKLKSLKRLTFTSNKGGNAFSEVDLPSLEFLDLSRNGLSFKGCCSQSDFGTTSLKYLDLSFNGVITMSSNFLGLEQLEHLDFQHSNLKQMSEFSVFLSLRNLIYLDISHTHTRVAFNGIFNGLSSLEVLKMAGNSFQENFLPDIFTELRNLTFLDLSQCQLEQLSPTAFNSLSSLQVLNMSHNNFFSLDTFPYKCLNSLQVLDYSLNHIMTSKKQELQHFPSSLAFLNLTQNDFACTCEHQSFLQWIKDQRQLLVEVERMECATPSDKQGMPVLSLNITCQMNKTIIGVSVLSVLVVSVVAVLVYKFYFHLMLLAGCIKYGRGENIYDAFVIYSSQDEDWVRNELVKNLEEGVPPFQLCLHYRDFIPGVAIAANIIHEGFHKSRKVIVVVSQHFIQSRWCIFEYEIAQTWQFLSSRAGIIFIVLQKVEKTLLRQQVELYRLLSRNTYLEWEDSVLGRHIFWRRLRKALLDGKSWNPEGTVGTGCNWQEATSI
Target sequence (Q99836 whole entry, looked up): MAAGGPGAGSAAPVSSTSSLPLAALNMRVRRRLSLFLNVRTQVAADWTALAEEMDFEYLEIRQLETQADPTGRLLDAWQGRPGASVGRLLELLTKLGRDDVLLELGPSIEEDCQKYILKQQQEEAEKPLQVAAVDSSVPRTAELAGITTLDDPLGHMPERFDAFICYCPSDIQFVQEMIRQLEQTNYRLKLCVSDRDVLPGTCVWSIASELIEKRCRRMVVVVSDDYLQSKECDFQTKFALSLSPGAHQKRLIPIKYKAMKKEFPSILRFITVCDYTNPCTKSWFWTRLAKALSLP
TLR9-MyD88 inh: inhibitors of TLR9-MyD88 association in cells, primary screen, cell-based, CHO, BLA complementation, fluorescence | hit rate 0.21% among 340,000 | inhibition, % at 4.98 µM | CCF4 FRET ratio;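 active = inhibition above the mean over all tested compounds plus 3 SD, cut at about 21% in these data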;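 note: 0% = DMSO only wells and 100% = clavulanate BLA inhibitor control wells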
NOD2 RIPK2 PPI: NOD2-RIPK2 binding disruptors in cells, primary screen, fluorescence, CHO cells, BLA complementation. Receptor-interacting serine/threonine-protein kinase 2 (Homo sapiens), O43353. CCF4 ratio. inhibition, % at 4.98 µM. hit rate 0.38% among 360,000; in the data active = inhibition above about 21%;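 note: 0% = vehicle only and 100% = reference blocker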
XBP1 UPR activ: activators of adaptive XBP1 UPR arm, primary screen, cell-based, CHO-XBP1 luciferase reporter, luminescence, uHTS. hit rate 0.33% among 330,000. activation, % at 20 µM. IRE1-XBP1 UPR activation; percent of tunicamycin response, DMSO as zero;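 active = versus positive control, 20 µM dose yields 30% or more activation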;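 note: 100% = tunicamycin at 10 µg/mL and 0% = DMSO only wells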
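incubation = overnight seeding at 37 °C, 6 h compound treatment at 37 °C | assay system = CHO-XBP1 cells stably carrying IRE1-XBP1-driven luciferase reporter | input = 1000 cells per well | detection = luciferase luminescence | dosing = single point, 20 µM final compound, 1% DMSO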
UPR CHOP act: activators of apoptotic CHOP UPR arm, primary screen, cell-based, CHO-CHOP luciferase reporter, luminescence, uHTS; UPR activation; percent of tunicamycin response over DMSO baseline; hit rate 0.34% among 330,000; AID 449763, 2010; activation, % at 10 µM;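 active = at 10 µM dose, activation of 40% or more, normalized to positive control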;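 note: 100% = tunicamycin at 10 µg/mL and 0% = DMSO alone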
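Assay system: CHO cells with stable CHOP pathway luciferase reporter; Buffer or medium: F12 plus 10% serum; Times: 16-18 h cell attachment, then 6 h compound exposure, 37 °C; Signal: luciferase luminescence; Read-out basis: percent activation relative to tunicamycin control; Control set: tunicamycin high control, DMSO low control.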
UPR XBP1 confirm: IRE1-XBP1 UPR arm activators, confirmation, cell-based, CHO-XBP1 luciferase reporter, luminescence, single concentration; shares compounds with XBP1 UPR activ; activation, % at 20 µM; hit rate 63% among 1,000;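 active = reporter signal at least 30% of the positive control's activation in two or more of four replicate wells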;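 note: plate controls were DMSO negative control for no effect and tunicamycin 10 µg/mL positive control for full effect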
Numbers without * were called inactive; x = no result given; ! = not active in a repeat. The entries come from a sample that favours hits as a whole.

SMILES	CHOP inh	TLR4-MyD88 BLA	TLR9-MyD88 inh	NOD2 RIPK2 PPI	XBP1 UPR activ	UPR CHOP act	UPR XBP1 confirm
Cc1cc(C)c(C#N)c(SCC(=O)N2CCCCC2)n1	-17	2	0	-4	34*	1	0
Cc1cc(=O)oc2cc(NC(=O)CCOc3ccccc3)ccc12	x	x	3	1	-2	5	x
Cc1[nH]c2ccccc2c1/C=N/NC(=O)c1ccccc1	x	x	3	4	10	1	x
CCOc1cc(/C=N/N=C(/N)c2nonc2N)cc(Br)c1OCc1ccc(Cl)cc1	19	-15	-6	6	70*	2	142*
CCC[C@H](CN[C@@H](CNC)[C@H](C)CC)NCCc1cc(C(F)(F)F)cc(C(F)(F)F)c1	x	x	3	-1	52*	36	22
Cc1cccc(C(=O)Nc2nnc(Cc3ccccc3)s2)c1	x	x	5	10	-3	3	x
COc1ccc(/C=C2\SC(=S)N(CCCCCC(=O)Nc3cc(C)on3)C2=O)cc1OC	x	x	0	-3	5	1	x
O=C(NCCCn1ccnc1)c1nn2c(C(F)(F)F)cc(-c3ccc(Br)cc3)nc2c1Cl	43	-5	-5	3	37*	2	94*
CSc1ccccc1NC(=O)c1cc(-c2cccnc2)nc2ccc(Br)cc12	104*	4	-25	-1	32*	1	66*
O=C(c1ccc2c(c1)[nH]c(=S)n1c3ccccc3nc21)N1CCN(c2cccc(Cl)c2)CC1	51	-3	-10	3	33*	1	54*
O=C(NNC(=O)c1ccc(Br)s1)c1cccc(Cl)c1	x	x	2	-8	3	3	x
CC1CCC(C(C)C)C(OC(=O)Cn2c(-c3ccc(Br)cc3)[n+](C)c3ccccc32)C1 (centres undefined)	90*!	-4	4	-14	109*	19	108*
Cc1cc(NC(=O)c2cc(-c3ccncc3)nc3ccccc23)ccc1Br	x	x	-5	10	66*	2	44*
O=S(=O)(NCc1ccccc1)NCc1cccc(C(F)(F)F)c1	18	-19	-2	-4	1	-4	x
O=C(c1cccs1)n1nc(-c2ccccc2)nc1NCc1ccc(F)cc1	26	-1	6	-1	-2	2	x
c1ccc(CNc2nc(NCc3ccccc3)c3ccccc3n2)cc1	33	x	-10	1	59*	24	30
COC(=O)c1ccccc1NC(=O)c1nc(S(=O)(=O)Cc2ccccc2)ncc1Cl	x	x	8	2	-10	-11	x
Cc1cccc(C=Nc2ccc3c4c(cccc24)CC3)c1O	-6	7	-4	16	2	3	x
COC(CNC(=O)CCc1c(C)nc2c(-c3ccccc3)c(C)nn2c1C)OC	x	x	-6	1	-1	1	x
CCOc1ccc(-n2c(SCC(=O)Nc3nccs3)nc3c(c2=O)SCC3)cc1	7	6	1	-9	75*	12	9
O=C(N/N=C/c1c[nH]c2ccccc12)c1cccc([N+](=O)[O-])c1	3	1	-16	2	-2	1	x
O=C1NN(c2ccccc2)C(=O)/C1=C/c1ccc(-c2ccc(Cl)c(C(=O)O)c2)o1	25	17	-3	-8	x	x	x
COc1ccc(-c2c(C(C)=O)c(C)nc3sc4c(c23)NC(c2ccccc2)NC4=O)cc1 (centres undefined)	7	16	-5	-2	60*	2	12
CNC(=O)c1ccc(-n2nc(C)cc2-c2ccccc2)cc1	-3	6	2	-2	44*	2	0
CC(=O)Nc1ccc(CN2C(=O)C(C)(C)ON=C2c2ccc(NC(C)=O)cc2)cc1	x	x	x	4	x	x	x
SMILES	CHOP inh	TLR4-MyD88 BLA	TLR9-MyD88 inh	NOD2 RIPK2 PPI	XBP1 UPR activ	UPR CHOP act	UPR XBP1 confirm
CCOC(=O)CSc1c(-c2cccs2)[nH]c2ccccc12	-23	-7	0	3	-1	0	x
COc1ccc(CC(=O)Nc2cccc(-c3ccc4nnc(C)n4n3)c2)cc1OC	-17	4	-8	-9	-1	-1	x
CCOC(=O)c1ccc(NC(=O)C(=O)NCc2ccncc2)cc1	-7	-1	0	4	0	-1	x
O=C(Nc1cccnc1)/C(N=Nc1ccc(Cl)c(C(F)(F)F)c1)=C(\O)c1ccccc1	9	7	-1	-24	49*	13	27
Cc1ccc(C(O)(C(=O)NNc2ccccn2)c2ccc(C)cc2)cc1	28	-4	-1	1	-4	0	x
COC(=O)c1ccccc1NC(=O)c1ccc(-c2cccc(Cl)c2)o1	67	-2	2	2	52*	14	15
Cn1c(=O)[nH]c(=O)c2c1nc(N1CCc3ccccc3C1)n2CCSc1nc2ccccc2s1	-31	-4	8	-11	34*	32	4
COc1cc(-c2ccc3oc(-c4ccsc4)cc3c2)cc(OC)c1OC	x	x	4	0	61*	6	32*
Cc1ccc(C(C[N+](=O)[O-])c2c(-c3ccccc3O)[nH][nH]c2=O)cc1 (centres undefined)	11	-5	-10	-1	31*	16	-2
COc1ccc(-c2csc(NC(=S)NC(=O)/C=C/c3ccccc3)n2)cc1Br	-22	x	x	x	160*	5	250*
Cc1ccc(-c2noc(CCC(=O)NCCCN3CCN(c4ccc(F)cc4)CC3)n2)cc1	20	7	6	-9	-3	1	x
CCCNC(=O)c1c(N)n(-c2ccc3c(c2)OCO3)c2nc3ccccc3nc12	80*	1	0	7	44*	20	29*
CCc1ccc(NC(=O)CSc2nc(=O)n3cc(C)ccc3n2)cc1	x	x	3	0	-1	0	x
COc1ccc(-c2nn(-c3ccccc3)cc2C(=O)N/N=C/c2ccc([N+](=O)[O-])o2)cc1	90*	-8	1	1	38*	36	13
O=C(Oc1ccccc1/C=C\C(=O)c1cc2ccccc2o1)c1cccc(F)c1	-10	9	-6	6	39*	26	60*
O=C(C(=O)N(Cc1ccccc1)Cc1ccccc1)c1c(-c2ccccc2)[nH]c2ccccc12	x	x	3	-22	x	x	x
Cc1ccc(C(C)C)c(OCC(=O)NN=C2CCCC(=O)C2)c1	x	x	-2	2	2	-1	x
CCn1c(O)c(C(C#N)=C2N=c3ccccc3=N2)c2ccccc21	62	5	-1	-7	34*	-2	-1

Screens deposited in PubChem BioAssay by several laboratories.
